High-throughput results (PubChem BioAssay)
SUMO HTRF inh – blocks human SUMOylation mediated by UBC9; P63279; HTRF SUMOylation assay, SAE1/SAE2 + UBC9, in vitro; inhibition, % at 35 µM; hit rate 0.36% among 290,000; in the data active = inhibition above about 50%, passing the limit was not always enough
Target sequence (P63279 whole entry, looked up): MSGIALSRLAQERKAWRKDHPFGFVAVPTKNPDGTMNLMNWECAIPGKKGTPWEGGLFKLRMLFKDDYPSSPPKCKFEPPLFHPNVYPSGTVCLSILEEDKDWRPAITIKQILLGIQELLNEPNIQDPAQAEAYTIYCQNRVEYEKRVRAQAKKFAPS
HKDC1 inh – HKDC1 (human) hexokinase inhibition; recombinant HKDC1, G6PDH/diaphorase resazurin coupled fluorescence; AID 493160; hit rate 0.16% among 340,000; inhibition, % at 20 µM; Q2TB90;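 active = inhibition above about 35% when tested at 20 µM, limit read from the data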;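 note: plate controls were DMSO wells with enzyme for no effect and DMSO wells lacking enzyme for full effect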
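test system = in-house recombinant HK5 (HKDC1) enzyme | amount = HKDC1 at 5 µg/mL | control set = DMSO-enzyme wells negative, buffer-substituted wells positive | compound = one dose of 20 µM, 1% DMSO | schedule = reaction time 90 min, room temperature, protected from light | technique = resorufin fluorescence at 613 nm | reagent = glucose with 1 mM ATP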
GSTO1 counter – GSTO1 inhibition, counter-screen for RBBP9 inhibitors; AID 1974; hit rate 1.1% among 300,000; P78417; recombinant GSTO1, activity-based probe fluorescence polarization; inhibition, % at 5.96 µM;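 active = inhibition above the campaign mean inhibition plus 3 SD, cut at about 35% in these data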;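 note: 0% = GSTO1-1 with DMSO and 100% = wells lacking GSTO1-1 enzyme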
Target sequence (P78417 whole entry, looked up): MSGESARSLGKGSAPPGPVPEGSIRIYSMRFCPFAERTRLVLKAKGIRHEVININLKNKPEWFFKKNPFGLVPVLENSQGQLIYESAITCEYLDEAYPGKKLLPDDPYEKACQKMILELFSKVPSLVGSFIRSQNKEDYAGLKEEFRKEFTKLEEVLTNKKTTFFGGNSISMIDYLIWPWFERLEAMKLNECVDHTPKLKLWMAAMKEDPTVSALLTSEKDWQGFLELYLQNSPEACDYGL
DTT redox prof – compounds producing H2O2 with reducing agent – biochemical, NIH compound library profiling, artefact control for MLSCN library redox annotation, primary screen. DTT-dependent redox cycling H2O2, phenol red/HRP absorbance; 100% = 100 µM peroxide control, 0% = buffer. activation, % at 10 µM. hit rate 0.03% among 200,000;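 active = activation of at least 50% relative to the plate's high and low controls in the primary single-dose screen; inactive = activation below 50%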;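 note: compound incubated with DTT at 0.8 mM final as the reducing agent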
Apaf-1 inh – inhibitors of human Apaf-1 apoptosome; reconstituted apoptosome caspase-3 activity, DEVD-Rh110 fluorescence; hit rate 0.71% among 330,000; O14727; inhibition, % at 20 µM; AID 489030; active = inhibition of at least 40% at 20 µM;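 note: plate controls were DMSO wells for no effect and DEVD-CHO caspase inhibitor wells for full effect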
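System: Apoptosome proteins | Medium: Hepes pH 7.5 with detergent and BSA | Also added: Cytochrome c trigger plus (Z-DEVD)2-Rh110 caspase-3 substrate | Incubation: 30 min compound preincubation, 50 min activation, room temperature | Detection: Rhodamine 110 fluorescence at Ex 480/Em 540 nm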
Apaf-1 inh conf – confirmation of Apaf-1 inhibitors; shares compounds with Apaf-1 inh; reconstituted apoptosome, caspase-3 DEVD-Rh110 fluorescence; inhibition, % at 20 µM; hit rate 25% among 1,800; AID 504614;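 active = mean inhibition of at least 40% at 20 µM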;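 note: plate controls were DMSO wells for no effect and DEVD-CHO caspase inhibitor control wells for full effect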
Rh110 interf inh – interferes with Rh110 fluorescence, flagging false Apaf-1 inhibitors | shares compounds with Apaf-1 inh | Rh110 fluorescence interference, quenched caspase reaction | activation (fluorescence interference), % at 20 µM | 1,800 tested, under 10 active;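 active = signal rise of 40% or more at 20 µM, treated as a fluorescence artifact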
Fluor interf inh – counter-screen for Apaf-1 inhibitors: fluorescence interference, dose response | fluorescence interference counterscreen, Apaf-1 assay format | shares compounds with Apaf-1 inh | IC50, µM | 460 tested, under 10 active | AID 588538; call rule not given here
The depositor's hits bear a star; · = not tested or not shown. An excerpt weighted towards active compounds, which were near 1.4% of everything screened.

SMILES	SUMO HTRF inh	HKDC1 inh	GSTO1 counter	DTT redox prof	Apaf-1 inh	Apaf-1 inh conf	Rh110 interf inh	others
COc1cccc(/C=C2/Sc3ccc(C(=O)NCCN4CCCCCC4)cc3NC2=O)c1	7.5	9.4	-75.6	·	40.0	31.6	4.0
CC1(C)Cc2cccc(OCC(=O)N3CCN(c4cccc(C(F)(F)F)c4)CC3)c2O1	·	-2.5	9.1	·	44.6*	44.9*	9.4	Fluor interf inh=>100
C#CCOCCOCCOCCNc1nc(N2CCN(C(=O)CCCCCCCCCCNC(=O)Cn3cc(C[C@@H](C)O)nn3)CC2)nc(N2CCN(C(=O)CCCCCCCCCCNC(=O)[C@@H](CCC(=O)O)n3cc(CCCCCN)nn3)CC2)n1	·	-5.8	-5.2	·	51.9*	13.0	10.5
CCOC(=O)CNc1ccc2c(c1)OCO2	8.9	19.6	25.6	1.5	40.0*	18.9	17.6
CN1C(=O)Cc2cc(S(=O)(=O)N3CCN(c4cccc(C(F)(F)F)c4)CC3)ccc21	-5.3	0.7	14.5	·	13.8	·	·
Cc1ccc(-c2nn3c(-c4ccco4)nnc3c3ccccc23)cc1S(=O)(=O)NCC1CCCO1 (configuration not stated)	23.7	7.7	0.5	0.3	66.1*	82.7*	6.7	Fluor interf inh=>100
COc1cc(N)c(Cc2nccc3cc(OC)c(OC)cc23)cc1OC	17.1	1.0	14.1	0.0	47.5*	24.7	-0.1
COc1ccccc1NC(=O)c1ccc(N)cc1	-7.2	-6.9	4.5	-1.0	-0.4	·	·
Cc1cc(C(=O)c2ccc3ccccc3c2)c(C)o1	·	8.8	3.0	·	-11.0	·	·
CCN(C[C@H]1N[C@@](CC)(C(=O)OC)[C@H]2C(=O)N(C)C(=O)[C@@H]12)S(=O)(=O)c1ccc(OC)cc1	·	-2.5	·	·	-2.5	·	·
CC[C@@H](C)[C@@H]1CN([C@@H](CN2CCC[C@H]2CN2C(N)=NC[C@H]2C(C)C)C(C)C)C(=N)N1CCCC1CCCC1	·	0.9	·	·	40.5*	0.4	-9.3
Nc1cc(Cl)ccc1N1CCCCC1	4.4	-6.7	0.4	0.3	-2.2	·	·
Cc1c(CCOC(=O)C2C3CC4CC(C3)CC2C4)sc[n+]1CC(=O)c1ccc(Br)cc1 (configuration not stated)	24.9	5.3	2.9	-0.2	50.2*	32.4	5.8
CC(=O)Nc1ccc(S(=O)(=O)N2CCC(C(=O)NCCC(=O)NCc3ccccc3)CC2)cc1	5.3	0.0	3.0	·	19.7	·	·
CCOC(=O)c1cc(C)n(CCc2ccccc2)c1C	-6.2	0.0	6.0	2.2	6.1	·	·
CCN(CC)C(=O)Cn1ccc(NC(C)=O)nc1=O	25.3	-7.9	3.7	·	-5.3	·	·
COC(=O)c1ccc(-c2ncc(-c3cccc4ccccc34)o2)cc1	7.8	-2.0	6.8	2.6	41.8*	9.3	7.5
N#C/C(=C\c1ccc(O)c(O)c1)C(=O)c1ccc(O)c(O)c1	·	1.1	34.5	·	4.0	·	·
COc1ccccc1-c1oc2ccccc2c1C#CC1(N)CCCCC1	·	14.2	·	·	68.1*	28.2	5.5
CN(C)C=Nc1c(Br)cc(Br)c2nonc12	12.6	9.7	5.8	1.8	42.9*	38.9	1.6
C#CCOCCOCCOCCNc1nc(N2CCN(C(=O)CCCCCCCCCCNC(=O)[C@H]([C@@H](C)CC)n3cc(CCCCCN)nn3)CC2)nc(N2CCN(C(=O)CCCCCCCCCCNC(=O)[C@H](CO)n3cc(CCCCCN)nn3)CC2)n1	·	-2.9	-4.8	·	71.3*	48.1*	9.0	Fluor interf inh=>100
[O-][n+]1cccc2c(Br)cc(Br)c(O)c21	-1.3	5.7	46.3*	-1.3	72.9*	18.1	-0.8
CC1=NN(c2ccc(C(=O)O)c(N)c2)C(=O)C1	79.4*	-1.9	63.0*	-1.0	62.1*	6.8	-2.4
CCn1c(N)nc2c1c(=O)n(C)c(=O)n2C	-15.7	-0.9	2.3	-2.1	5.8	·	·
CCCCCCCCCCOC(=O)Cn1c(COc2ccccc2)[n+](C)c2ccccc21	20.2	1.0	-2.2	·	73.1*	72.2*	25.3	Fluor interf inh=>100
SMILES	SUMO HTRF inh	HKDC1 inh	GSTO1 counter	DTT redox prof	Apaf-1 inh	Apaf-1 inh conf	Rh110 interf inh	others
CCOC(=O)c1cc(C(C)=O)n2ccccc12	0.7	-2.9	9.7	-3.1	-9.4	·	·
CCCCCCCCCCCCCCCC(O)C[N+](C)(C)CCO (configuration not stated)	·	0.1	·	·	·	·	·
COc1cc2ccnc(Cc3cccc(OC)c3OC)c2cc1OC	26.9	-5.1	1.7	-0.9	2.3	·	·
Cc1nc(-c2ccc(F)cc2)c(CC(=O)N2CCN(S(=O)(=O)c3ccccc3Br)CC2)s1	-1.2	6.3	1.5	·	40.0	39.7	-5.2
CCOC(=O)C1=C(C(=O)OCC)N(CC2CCCCC2)CCC1=O	·	-8.2	·	·	·	·	·
Cc1c(CC(=O)N2CCN(C(=O)C3COc4ccccc4O3)CC2)c(=O)oc2cc(O)ccc12 (configuration not stated)	42.6	-3.6	-1.2	·	-0.8	·	·
C=CCNC(C(=O)Nc1cccc(OC)c1)c1ccccc1 (configuration not stated)	1.1	-7.9	1.7	0.2	42.9*	-5.6	3.0
O=C1c2ccccc2NC(c2ccc(Br)s2)N1O (configuration not stated)	·	-4.8	-8.2	·	-22.5	·	·
COc1ccc(C2=NN(c3ccccc3)C(=O)/C2=C\c2ccc(O)c(OC)c2)cc1	73.7*	21.1	53.8*	0.6	89.9*	16.9	3.5
C#CCOCCOCCOCCNc1nc(N2CCN(C(=O)CCCCCCCCCCNC(=O)[C@H](CO)n3cc(CCCSC)nn3)CC2)nc(N2CCN(C(=O)CCCCCCCCCCNC(=O)[C@H](CCCCN)n3cc(CCO)nn3)CC2)n1	·	-14.5	·	·	73.7*	41.5*	10.1	Fluor interf inh=>100
C#CCOCCOCCOCCNc1nc(N2CCN(C(=O)[C@H]([C@@H](C)CC)n3cc([C@@H](N)Cc4ccc(O)cc4)nn3)CC2)nc(N2CCN(C(=O)[C@H](CCCCN)n3cc([C@@H](N)CO)nn3)CC2)n1	6.4	·	-2.6	0.0	52.3*	0.1	0.9
CCOc1ccc(-n2nc3ccc(N)cc3n2)cc1	37.4	15.0	·	·	84.5*	24.2	2.3
S=C(Nc1ccc2nsnc2c1)N1CCCC1	93.0	2.6	29.2	0.1	98.4*	8.4	-0.3
COc1ccc(C(=O)Nc2ccc(NC(=O)c3ccco3)cc2)cc1	20.8	-5.6	-4.3	·	0.0	·	·
Cc1cc(C)cc(N2C(N)=NC(N)=NC2c2ccccc2F)c1 (configuration not stated)	2.9	1.6	3.6	·	-2.5	·	·
COC(=O)c1ccc(N2CCN(C)CC2)c(NC(=O)c2cccnc2)c1	13.4	-3.0	2.6	-0.9	-8.9	·	·
C#CCOCCOCCOCCNc1nc(N2CCN(C(=O)[C@H](CCCCN)n3cc(CN)nn3)CC2)nc(N2CCN(C(=O)[C@H](CCCCN)n3cc([C@@H](N)CC(N)=O)nn3)CC2)n1	·	11.2	·	·	·	·	·
CN[C@H]1CC[C@@H](c2ccc(Cl)c(Cl)c2)c2ccccc21	-14.3	-1.4	2.1	·	54.0*	5.1	-3.2
CCCCN1C(=N)N([C@@H](C)CN2CCC[C@H]2CN2C(N)=NC[C@H]2C(C)C)C[C@H]1[C@H](C)CC	·	-3.0	·	·	-12.3	·	·
C#CCOCCOCCOCCNc1nc(N2CCN(C(=O)C([C@@H](C)O)n3cc([C@@H](N)CCCCN)nn3)CC2)nc(N2CCN(C(=O)[C@H](CCCCN)n3cc([C@@H](N)CC(N)=O)nn3)CC2)n1 (some centres not stated)	·	-2.4	·	·	51.1*	9.0	-2.1
CC(=O)c1c(C)oc2ccc(N(C(C)=O)S(=O)(=O)c3ccc(Cl)c([N+](=O)[O-])c3)cc12	18.9	20.8	22.1	-0.2	18.3	·	·
